# According to ChEMBL document CHEMBL2086331, “Novel triazolopyridylbenzamides as potent and selective p38α inhibitors” (Bioorg Med Chem Lett, 2012):
# Key:
# [1] = AUC in Wistar rat at 10 mg/kg, po; assay type: ADME, organism-based; design: dose 10 mg/kg, route oral; details: plasma
# Outline: (§1)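 Wistar rats, single dose either iv 1 mg/kg in 40% PEG + 0.4% HCl 1 N, or oral 10 mg/kg in 0.5% methylcellulose + 0.1% Tween 80; plasma PK parameters reported as mean values (n = 2).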
# [2] = Cmax in Wistar rat at 10 mg/kg, po; assay type: ADME, organism-based; design: dose 10 mg/kg, route oral; details: in vivo; outline: as §1
# [3] = Half life in beagle dog at 1 mg/kg, iv; assay type: ADME, organism-based, Canis lupus familiaris; design: dose 1 mg/kg, route intravenous; details: in vivo
# Outline: (§2)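 Beagle dogs dosed 1 mg/kg iv or 1 mg/kg po; pharmacokinetic parameters reported as mean values of n = 2 animals.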
# [4] = Half life in Wistar rat at 1 mg/kg, iv; assay type: ADME, organism-based; design: dose 1 mg/kg, route intravenous; details: in vivo; outline: as §1
# [5] = AUC in Wistar rat at 1 mg/kg, iv; assay type: ADME, organism-based; design: dose 1 mg/kg, route intravenous; details: plasma; outline: as §1
# [6] = Clearance in Wistar rat at 1 mg/kg, iv; assay type: ADME, organism-based; design: dose 1 mg/kg, route intravenous; details: in vivo; outline: as §1
# [7] = system: Blood; assay: Inhibition of LPS-induced TNFalpha production in human whole blood; assay type: functional, tissue-based
# [8] = system: Rattus norvegicus; assay: Inhibition of TNFalpha release in rat LPS-induced endotoxemia model dosed orally 1 hr prior to LPS challenge and measured 1.5 hrs post LPS challenge; assay type: functional; details: po
# Outline: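 Rats given compound orally 1 h before LPS challenge to induce endotoxemia; plasma TNFα quantified 1.5 h after LPS, at peak TNF production.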
# [9] = target: Cytochrome P450 2C9 (Homo sapiens, UniProt P11712); assay: Inhibition of CYP2C9 at < 25 uM; assay type: ADME
# Cytochrome P450 2C9, sequence (P11712 whole entry): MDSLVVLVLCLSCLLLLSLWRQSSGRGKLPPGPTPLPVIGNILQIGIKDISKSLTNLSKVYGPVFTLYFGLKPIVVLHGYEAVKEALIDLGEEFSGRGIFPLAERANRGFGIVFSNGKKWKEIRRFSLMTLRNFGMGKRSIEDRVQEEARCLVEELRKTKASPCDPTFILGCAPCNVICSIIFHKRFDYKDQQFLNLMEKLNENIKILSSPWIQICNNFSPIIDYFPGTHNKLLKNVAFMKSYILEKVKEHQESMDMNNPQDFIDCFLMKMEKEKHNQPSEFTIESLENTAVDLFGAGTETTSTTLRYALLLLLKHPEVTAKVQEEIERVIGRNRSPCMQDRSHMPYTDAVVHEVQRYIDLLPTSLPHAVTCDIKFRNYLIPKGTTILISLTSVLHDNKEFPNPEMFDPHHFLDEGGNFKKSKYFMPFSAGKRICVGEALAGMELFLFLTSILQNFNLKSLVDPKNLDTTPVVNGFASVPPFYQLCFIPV
# [10] = Passive permeability from basolateral to apical side in human Caco2 cells at 12.5 uM; assay type: ADME, cell-based; details: Caco-2, read-out: permeability
# Outline: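 Caco-2 monolayer, test compound 12.5 µM; passive apparent permeability measured in both AB and BA directions, reported in 10^-6 cm/s.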
# [11] = target: Cytochrome P450 2D6 (Homo sapiens, UniProt P10635); assay: Inhibition of CYP2D6 at < 25 uM; assay type: ADME
# Cytochrome P450 2D6, sequence (P10635 whole entry): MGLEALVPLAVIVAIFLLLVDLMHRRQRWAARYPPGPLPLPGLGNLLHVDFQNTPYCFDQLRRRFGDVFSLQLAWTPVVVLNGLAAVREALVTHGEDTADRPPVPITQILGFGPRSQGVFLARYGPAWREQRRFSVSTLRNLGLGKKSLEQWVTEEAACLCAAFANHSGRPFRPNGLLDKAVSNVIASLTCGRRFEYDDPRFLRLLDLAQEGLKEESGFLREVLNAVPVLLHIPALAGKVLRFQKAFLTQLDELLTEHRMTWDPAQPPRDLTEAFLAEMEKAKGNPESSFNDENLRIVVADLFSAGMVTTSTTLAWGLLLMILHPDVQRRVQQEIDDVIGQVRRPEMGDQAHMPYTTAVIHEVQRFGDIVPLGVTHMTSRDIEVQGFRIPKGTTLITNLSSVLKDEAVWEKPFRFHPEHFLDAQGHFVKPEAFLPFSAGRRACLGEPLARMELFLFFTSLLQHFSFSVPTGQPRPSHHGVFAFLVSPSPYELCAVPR
# [12] = Protein binding in human plasma; assay type: ADME, cell-free; details: read-out: PPB (converted)
# [13] = Volume of distribution at steady state in beagle dog at 1 mg/kg, iv; assay type: ADME, organism-based, Canis lupus familiaris; design: dose 1 mg/kg, route intravenous; details: in vivo, read-out: Vdss; outline: as §2
# [14] = target: T1, RAF proto-oncogene serine/threonine-protein kinase (Homo sapiens, UniProt P04049); assay: Inhibition of c-Raf
# T1 sequence (P04049 whole entry): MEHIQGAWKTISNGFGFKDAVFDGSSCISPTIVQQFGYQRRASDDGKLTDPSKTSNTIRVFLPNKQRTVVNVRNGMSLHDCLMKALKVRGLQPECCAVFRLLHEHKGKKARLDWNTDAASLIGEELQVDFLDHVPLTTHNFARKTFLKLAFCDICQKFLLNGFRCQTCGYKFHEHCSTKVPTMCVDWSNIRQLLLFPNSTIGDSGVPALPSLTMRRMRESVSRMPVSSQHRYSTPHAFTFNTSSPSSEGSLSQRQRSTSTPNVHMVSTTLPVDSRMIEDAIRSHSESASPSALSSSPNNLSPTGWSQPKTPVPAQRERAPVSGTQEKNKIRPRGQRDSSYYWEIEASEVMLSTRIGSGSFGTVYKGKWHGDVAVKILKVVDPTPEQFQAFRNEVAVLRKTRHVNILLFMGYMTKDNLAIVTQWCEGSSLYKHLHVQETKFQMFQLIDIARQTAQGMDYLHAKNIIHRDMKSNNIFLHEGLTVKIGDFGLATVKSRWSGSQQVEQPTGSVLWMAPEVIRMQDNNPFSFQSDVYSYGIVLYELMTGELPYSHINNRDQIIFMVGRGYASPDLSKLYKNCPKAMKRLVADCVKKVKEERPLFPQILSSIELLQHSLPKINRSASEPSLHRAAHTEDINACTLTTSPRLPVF
# [15] = Volume of distribution at steady state in Wistar rat at 1 mg/kg, iv; assay type: ADME, organism-based; design: dose 1 mg/kg, route intravenous; details: in vivo, read-out: Vdss; outline: as §1
# [16] = system: Rattus norvegicus; assay: Antiarthritic effect in rat adjuvant-induced arthritis model assessed as inhibition of right paw edema at 3 mg/kg, po dosed daily during last 10 days of test; assay type: functional; details: 240 h
# Outline: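 Arthritis induced by complete Freund's adjuvant injected into left hind paw; oral compound daily over final 10 days of protocol; right (non-injected) paw volume monitored, result as % inhibition of oedema.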
# [17] = system: CHO; assay: Toxicity against CHO cells; assay type: cell-based, Cricetulus griseus; details: chinese hamster
# [18] = Oral bioavailability in beagle dog at 1 mg/kg; assay type: ADME, organism-based, Canis lupus familiaris; details: in vivo; outline: as §2
# [19] = in vitro; details: human, Caco-2
# [20] = AUC in beagle dog at 1 mg/kg, po; assay type: ADME, organism-based, Canis lupus familiaris; design: dose 1 mg/kg, route oral; details: plasma; outline: as §2
# [21] = target: T2, Cytochrome P450 1A2 (Homo sapiens, UniProt P05177); assay: Inhibition of CYP1A2 at < 25 uM; assay type: ADME
# T2 sequence (P05177 whole entry): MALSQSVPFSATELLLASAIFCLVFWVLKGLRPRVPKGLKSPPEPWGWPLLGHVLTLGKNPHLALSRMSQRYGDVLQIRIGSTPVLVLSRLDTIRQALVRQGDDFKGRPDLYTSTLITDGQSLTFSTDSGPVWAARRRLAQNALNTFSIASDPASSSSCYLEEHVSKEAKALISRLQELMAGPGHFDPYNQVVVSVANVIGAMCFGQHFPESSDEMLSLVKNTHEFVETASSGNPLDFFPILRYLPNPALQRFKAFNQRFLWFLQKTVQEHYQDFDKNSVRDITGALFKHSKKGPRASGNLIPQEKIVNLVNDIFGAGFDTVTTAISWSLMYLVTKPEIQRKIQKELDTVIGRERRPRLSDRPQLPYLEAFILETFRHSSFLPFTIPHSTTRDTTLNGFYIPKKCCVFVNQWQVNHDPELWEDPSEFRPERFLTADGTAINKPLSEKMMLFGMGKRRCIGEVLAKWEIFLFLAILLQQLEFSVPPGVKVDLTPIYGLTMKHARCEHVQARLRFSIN
# [22] = Clearance in beagle dog at 1 mg/kg, iv; assay type: ADME, organism-based, Canis lupus familiaris; design: dose 1 mg/kg, route intravenous; details: in vivo; outline: as §2
# [23] = Stability in rat hepatic microsomes assessed as compound turnover at 5 uM incubated for 30 mins in presence of NADPH; assay type: ADME; details: liver microsomes, read-out: Drug degradation
# Outline: (§3)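 Rat or human hepatic microsomes (1 mg/mL) with NADPH, test compound 5 µM, 30 min at 37 °C; readout is % turnover of parent.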
# [24] = Stability in human hepatic microsomes assessed as compound turnover at 5 uM incubated for 30 mins in presence of NADPH; assay type: ADME; details: liver microsomes, read-out: Drug degradation; outline: as §3
# [25] = target: Cytochrome P450 3A4 (Homo sapiens, UniProt P08684); assay: Inhibition of CYP3A4 at < 25 uM; assay type: ADME
# Cytochrome P450 3A4, sequence (P08684 whole entry): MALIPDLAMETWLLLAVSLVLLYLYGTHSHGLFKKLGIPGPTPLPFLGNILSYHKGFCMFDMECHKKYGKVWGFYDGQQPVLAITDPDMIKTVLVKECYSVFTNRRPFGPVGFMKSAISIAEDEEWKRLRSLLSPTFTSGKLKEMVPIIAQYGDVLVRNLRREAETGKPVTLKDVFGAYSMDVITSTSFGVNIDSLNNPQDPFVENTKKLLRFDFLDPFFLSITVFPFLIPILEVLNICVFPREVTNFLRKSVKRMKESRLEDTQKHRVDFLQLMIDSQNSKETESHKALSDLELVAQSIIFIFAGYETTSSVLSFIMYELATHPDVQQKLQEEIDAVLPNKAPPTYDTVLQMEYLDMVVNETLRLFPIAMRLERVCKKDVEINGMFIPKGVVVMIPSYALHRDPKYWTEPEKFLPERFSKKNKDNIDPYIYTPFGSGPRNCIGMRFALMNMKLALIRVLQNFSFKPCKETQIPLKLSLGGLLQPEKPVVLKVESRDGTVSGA
# [26] = Protein binding in rat plasma; assay type: ADME, cell-free; details: read-out: PPB (converted)
# [27] = AUC in beagle dog at 1 mg/kg, iv; assay type: ADME, organism-based, Canis lupus familiaris; design: dose 1 mg/kg, route intravenous; details: plasma; outline: as §2
# [28] = Oral bioavailability in Wistar rat at 10 mg/kg; assay type: ADME, organism-based; details: in vivo; outline: as §1
# [29] = system: CHO; assay: Cytotoxicity against CHO cells at 200 uM; assay type: cell-based, Cricetulus griseus; details: chinese hamster
# [30] = Cmax in beagle dog at 1 mg/kg, po; assay type: ADME, organism-based, Canis lupus familiaris; design: dose 1 mg/kg, route oral; details: in vivo; outline: as §2
# [31] = target: Cytochrome P450 2C19 (Homo sapiens, UniProt P33261); assay: Inhibition of CYP2C19 at < 25 uM; assay type: ADME
# Cytochrome P450 2C19, sequence (P33261 whole entry): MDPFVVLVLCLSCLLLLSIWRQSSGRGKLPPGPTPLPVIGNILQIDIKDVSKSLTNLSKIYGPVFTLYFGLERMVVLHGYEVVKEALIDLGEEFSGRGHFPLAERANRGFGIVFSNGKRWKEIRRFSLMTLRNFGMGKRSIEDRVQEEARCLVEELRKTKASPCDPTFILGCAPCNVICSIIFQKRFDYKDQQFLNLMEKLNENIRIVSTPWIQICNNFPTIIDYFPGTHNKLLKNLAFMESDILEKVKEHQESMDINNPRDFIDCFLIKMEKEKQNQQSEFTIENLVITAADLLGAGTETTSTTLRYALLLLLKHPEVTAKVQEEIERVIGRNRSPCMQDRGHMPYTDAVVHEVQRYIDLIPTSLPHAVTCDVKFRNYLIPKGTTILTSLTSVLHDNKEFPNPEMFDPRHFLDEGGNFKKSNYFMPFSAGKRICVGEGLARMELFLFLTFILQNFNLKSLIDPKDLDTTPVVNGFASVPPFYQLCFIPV
# [32] = target: T3, Proto-oncogene tyrosine-protein kinase receptor Ret (Homo sapiens, UniProt P07949); assay: Inhibition of RET
# T3 sequence (P07949 whole entry): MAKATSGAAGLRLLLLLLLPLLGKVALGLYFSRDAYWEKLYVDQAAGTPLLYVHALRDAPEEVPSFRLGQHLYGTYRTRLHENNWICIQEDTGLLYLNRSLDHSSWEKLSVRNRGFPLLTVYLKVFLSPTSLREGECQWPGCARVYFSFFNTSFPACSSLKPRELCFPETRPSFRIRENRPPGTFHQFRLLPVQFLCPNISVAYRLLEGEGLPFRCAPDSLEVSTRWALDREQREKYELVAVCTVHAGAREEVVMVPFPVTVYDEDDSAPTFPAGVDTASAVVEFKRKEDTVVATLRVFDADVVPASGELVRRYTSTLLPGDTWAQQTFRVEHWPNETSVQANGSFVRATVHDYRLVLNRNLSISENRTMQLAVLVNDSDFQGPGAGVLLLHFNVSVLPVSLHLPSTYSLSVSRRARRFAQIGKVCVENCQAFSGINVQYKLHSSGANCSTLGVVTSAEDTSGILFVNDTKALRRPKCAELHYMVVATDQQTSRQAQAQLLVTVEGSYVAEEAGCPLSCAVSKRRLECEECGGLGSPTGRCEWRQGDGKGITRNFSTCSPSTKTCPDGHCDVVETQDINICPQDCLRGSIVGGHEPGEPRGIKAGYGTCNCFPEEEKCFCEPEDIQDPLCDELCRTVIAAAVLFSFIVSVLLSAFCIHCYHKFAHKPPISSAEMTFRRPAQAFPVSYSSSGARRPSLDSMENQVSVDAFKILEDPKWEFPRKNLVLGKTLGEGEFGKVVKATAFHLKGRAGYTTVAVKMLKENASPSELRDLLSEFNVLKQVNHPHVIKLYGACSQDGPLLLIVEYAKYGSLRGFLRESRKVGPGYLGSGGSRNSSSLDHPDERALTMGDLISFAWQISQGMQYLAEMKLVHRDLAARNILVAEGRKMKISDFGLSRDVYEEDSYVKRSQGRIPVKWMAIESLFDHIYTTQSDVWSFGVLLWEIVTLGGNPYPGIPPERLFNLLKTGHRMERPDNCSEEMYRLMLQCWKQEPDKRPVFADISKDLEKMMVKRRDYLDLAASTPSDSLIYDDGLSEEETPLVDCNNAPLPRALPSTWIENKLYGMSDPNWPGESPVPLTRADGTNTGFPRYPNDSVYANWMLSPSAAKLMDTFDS
# [33] = target: T3, Proto-oncogene tyrosine-protein kinase receptor Ret; assay: Inhibition of RET at 10 uM
# Outline: (§4)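 Upstate 55-kinase panel; single inhibitor concentration 10 µM, duplicate wells, ATP at the Km of each kinase.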
# [34] = target: T1, RAF proto-oncogene serine/threonine-protein kinase; assay: Inhibition of c-Raf at 10 uM; outline: as §4
# [35] = system: CHO; assay: Cytotoxicity against CHO cells; assay type: cell-based; details: Cricetulus griseus
compound,measurement,setting,value
Cc1ccc(C(=O)NC2CC2)cc1-c1ccn2c(C(C)(C)C)nnc2c1,AUC,[1],19400 ng·h/mL
same,Cmax,[2],2600 ng/mL
same,half-life,[3],2.5 h
same,half-life,[4],3.4 h
same,AUC,[5],2120 ng·h/mL
same,clearance,[6],7.8 mL/min/kg
same,IC50,[7],30 nM
same,ED50,[8],0.26 mg/kg
same,inhibition (INH),[9],Not Active
same,Papp B→A at 12.5 µM,[10],18 ×10⁻⁶ cm/s
same,inhibition (INH),[11],Not Active
same,fraction unbound,[12],0.42
same,Vd,[13],1.7 L/kg
same,IC50,[14],3200 nM
same,Vd,[15],2 L/kg
same,inhibition in vivo at 3 mg/kg,[16],60%
same,Activity,[17],Non-toxic
same,bioavailability,[18],75%
same,Papp A→B at 12.5 µM,[19],15 ×10⁻⁶ cm/s
same,AUC,[20],1260 ng·h/mL
same,inhibition (INH),[21],Not Active
same,clearance,[22],9.9 mL/min/kg
same,"metabolised at 0.5 h, 5 µM",[23],< 5%
same,"metabolised at 0.5 h, 5 µM",[24],< 5%
same,inhibition (INH),[25],Not Active
same,fraction unbound,[26],0.39
same,AUC,[27],1690 ng·h/mL
same,bioavailability,[28],93%
same,Activity,[29],50%
same,Cmax,[30],215 ng/mL
same,inhibition (INH),[31],Not Active
Cc1c(F)cc(C(=O)NC2CC2)cc1-c1c(F)cn2c(C(C)(C)C)nnc2c1F,AUC,[1],38600 ng·h/mL
same,Cmax,[2],3470 ng/mL
same,half-life,[3],7.3 h
same,half-life,[4],3.3 h
same,AUC,[5],8010 ng·h/mL
same,clearance,[6],2.3 mL/min/kg
same,IC50,[7],116 nM
same,ED50,[8],1.36 mg/kg
same,inhibition (INH),[9],Not Active
same,Papp B→A at 12.5 µM,[10],25 ×10⁻⁶ cm/s
same,inhibition (INH),[11],Not Active
same,fraction unbound,[12],0.21
same,Vd,[13],1.6 L/kg
same,Vd,[15],0.57 L/kg
same,inhibition in vivo at 3 mg/kg,[16],67%
same,Activity,[17],Non-toxic
same,bioavailability,[18],79%
same,Papp A→B at 12.5 µM,[19],41 ×10⁻⁶ cm/s
same,AUC,[20],5060 ng·h/mL
same,IC50,[32],2000 nM
same,inhibition (INH),[21],Not Active
same,clearance,[22],2.7 mL/min/kg
same,"metabolised at 0.5 h, 5 µM",[23],< 5%
same,"metabolised at 0.5 h, 5 µM",[24],6%
same,inhibition (INH),[25],Not Active
same,fraction unbound,[26],0.25
same,AUC,[27],6440 ng·h/mL
same,bioavailability,[28],50%
same,Activity,[29],33%
same,Cmax,[30],185 ng/mL
same,inhibition (INH),[31],Not Active
Cc1ccc(C(=O)NC2CC2)cc1-c1ccn2c(C3CC3)nnc2c1,IC50,[7],25 nM
Cc1c(F)cc(C(=O)NC2CC2)cc1-c1c(F)cn2c(C3CC3)nnc2c1F,IC50,[7],1470 nM
Cc1ccc(C(=O)NC2CC2)cc1-c1ccc2c(N3CCCCC3)noc2c1,IC50,[7],98 nM
Cc1c(F)cc(C(=O)NC2CC2)cc1-c1c(F)cn2c(C(C)(C)N)nnc2c1F,IC50,[7],822 nM
Cc1c(F)cc(C(=O)NC2CC2)cc1-c1c(F)cn2c(C(C)(C)N(C)C)nnc2c1F,IC50,[7],124 nM
Cc1c(F)cc(C(=O)NC2CC2)cc1-c1ccn2c(C(C)(C)C)nnc2c1,AUC,[1],17800 ng·h/mL
same,inhibition,[33],66%
same,Cmax,[2],2580 ng/mL
same,half-life,[3],3.5 h
same,half-life,[4],3.8 h
same,AUC,[5],2670 ng·h/mL
same,clearance,[6],6.5 mL/min/kg
same,IC50,[7],48 nM
same,inhibition (INH),[9],Not Active
same,Papp B→A at 12.5 µM,[10],23 ×10⁻⁶ cm/s
same,inhibition (INH),[11],Not Active
same,fraction unbound,[12],0.16
same,Vd,[13],1.6 L/kg
same,Vd,[15],1.3 L/kg
same,Activity,[17],Non-toxic
same,inhibition,[34],66%
same,Papp A→B at 12.5 µM,[19],27 ×10⁻⁶ cm/s
same,inhibition (INH),[21],Not Active
same,clearance,[22],6.2 mL/min/kg
same,"metabolised at 0.5 h, 5 µM",[23],< 5%
same,"metabolised at 0.5 h, 5 µM",[24],< 5%
same,inhibition (INH),[25],Not Active
same,fraction unbound,[26],0.21
same,AUC,[27],2770 ng·h/mL
same,IC50,[35],107000 nM
same,bioavailability,[28],66%
same,inhibition (INH),[31],Not Active
Cc1c(F)cc(C(=O)NC2CC2)cc1-c1ccn2c(C(N)=O)nnc2c1,IC50,[7],1840 nM
Cc1c(F)cc(C(=O)NC2CC2)cc1-c1c(F)cn2c(-c3ccncc3Cl)nnc2c1F,IC50,[7],> 5000 nM
Cc1ccc(C(=O)NC2CC2)cc1-c1ccn2c(-c3ccccc3Cl)nnc2c1,IC50,[7],20 nM
Cc1c(F)cc(C(=O)NC2CC2)cc1-c1ccn2c(C3CC3)nnc2c1,IC50,[7],213 nM
Cc1ccc(C(=O)NC2CC2)cc1-c1ccn2c(C(C)C)nnc2c1,IC50,[7],42 nM
Cc1ccc(C(=O)NC2CC2)cc1-c1ccn2c(C3CCOCC3)nnc2c1,IC50,[7],667 nM
CC(C)(C)c1nnc2ccc(Sc3ccc(F)cc3F)cn12,IC50,[7],143 nM
Cc1c(F)cc(C(=O)NC2CC2)cc1-c1ccn2c(C(C)C)nnc2c1,IC50,[7],115 nM
